# ADAM10 inh: human ADAM10 inhibitors, primary screen, biochemical, QFRET, HTS; inhibition, % at 7 µM; AID 720582, 2013; recombinant ADAM10, EDANS/DABCYL FRET peptide cleavage, 3 h; 0.62% of 370,000 active; Disintegrin and metalloproteinase domain-containing protein 10 (Homo sapiens), O14672;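 active = inhibition above a per-campaign cutoff equal to the mean of compounds falling between control-based bounds plus 3 SD, cut at about 20% in these data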;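 also: 0% = DMSO wells while the 100% control is not disclosed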
# Arrestin-AP2 inh: inhibitors of beta-arrestin/AP2 binding, primary screen, biochemical, GPCR trafficking, flow cytometry | 0.31% of 340,000 active | inhibition, % at 10 µM | beta-arrestin 1 C-terminal peptide binding to AP2 beta2-adaptin appendage (human) | AID 504490, 2011 | FITC-arrestin peptide / GST-AP2 beads; AP2 beta2 appendage carries R879A mutation;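 active = inhibition above a set limit, near 3 SD of compounds lacking own fluorescence, cut at about 54% in these data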;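 also: plate controls were DMSO wells for no effect and 5 µM unlabelled arrestin peptide for full effect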
#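 System: GST-AP2 R879A bound to glutathione beads, E. coli-expressed. Also added: 50 nM FITC-arrestin peptide. Schedule: compound with beads 12 min RT, then probe 1 h RT. Signal: bead flow cytometry, FITC channel. Read-out basis: percent response.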
# CaV13 FRET inh: Primary screen for inhibitors of IQ motif and Ca2+-dependent inactivation inhibitor domain binding in CACNA1D, Förster resonance energy transfer in living cells, … | AID 743397 | HEK cells, CFP/YFP FRET ICDI-IQ, plate reader, 10 min; percent FRET-ratio fall versus neutral wells | inhibition, % at 12.3 µM | 0.098% of 340,000 active;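 active = mean replicate inhibition of at least 30% and at least 1% of replicates passing that level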;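 also: 0% = median of the neutral control wells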
# ADAM17 inh: ADAM17 inhibitors, primary screen, biochemical, QFRET | recombinant ADAM17, EDANS/DABCYL FRET peptide cleavage | inhibition, % at 6.95 µM | 0.83% of 370,000 active | AID 720648, 2013;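 active = inhibition above the mean of compounds lying between control limits plus 3 SD, set per campaign, cut at about 8.5% in these data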;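 also: 0% = DMSO-only wells as the low control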
# Target sequence (P78536 215-824 limits assumed): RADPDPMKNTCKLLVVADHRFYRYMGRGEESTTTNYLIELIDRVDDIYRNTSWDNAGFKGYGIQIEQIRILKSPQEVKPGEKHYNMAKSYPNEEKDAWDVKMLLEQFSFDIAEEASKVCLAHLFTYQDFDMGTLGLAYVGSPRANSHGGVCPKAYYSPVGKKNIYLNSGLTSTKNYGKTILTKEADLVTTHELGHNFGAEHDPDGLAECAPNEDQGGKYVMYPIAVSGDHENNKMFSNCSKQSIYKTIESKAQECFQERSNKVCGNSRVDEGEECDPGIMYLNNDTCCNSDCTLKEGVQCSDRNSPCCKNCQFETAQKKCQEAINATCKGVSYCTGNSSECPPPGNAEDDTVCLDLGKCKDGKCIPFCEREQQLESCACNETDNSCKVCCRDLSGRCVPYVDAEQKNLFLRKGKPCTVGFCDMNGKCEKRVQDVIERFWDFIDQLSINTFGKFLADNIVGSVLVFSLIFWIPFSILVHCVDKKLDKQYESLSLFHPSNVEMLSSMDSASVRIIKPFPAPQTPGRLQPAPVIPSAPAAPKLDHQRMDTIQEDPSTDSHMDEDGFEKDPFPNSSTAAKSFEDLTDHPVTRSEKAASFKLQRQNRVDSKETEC
# NRP1-CendR mod: modulators of CendR peptide binding to NRP-1, primary screen, biochemical, fluorescence polarization, uHTS; Neuropilin-1 (Homo sapiens), O14786; FAM-RPARPAR peptide binding to NRP-1; inhibition, % at 25 µM; 0.85% of 360,000 active; AID 602438, 2012;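 active = inhibition or corrected inhibition above about 18%, plus a signal ratio from 0.5 to 1.5, limit read from the data, passing the limit was not always enough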
# FAS-TE inh: FAS thioesterase domain inhibitors, primary screen, biochemical, fluorescence intensity, uHTS; recombinant FAS-TE, OMFH fluorogenic substrate, fluorescence endpoint; 0.67% of 360,000 active; inhibition, % at 15 µM;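 active = compounds whose normalised, plate-corrected inhibition of enzyme fluorescence in the single-dose primary screen is 50% or more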;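 also: 0% = DMSO with enzyme and 100% = substrate without enzyme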
# ADAM10 confirm: human ADAM10 inhibitors, confirmation, biochemical, QFRET, triplicate; 1% of 2,100 active; ADAM10 QFRET peptide cleavage, EDANS fluorescence; inhibition, % at 6.95 µM; shares compounds with ADAM10 inh; AID 743208, 2013;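 active = inhibition above about 20% chosen separately for each screening run, limit read from the data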;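 also: 0% = DMSO wells and 100% = marimastat wells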
# ADAM17 ctr: ADAM17 inhibitors, counter-screen for ADAM10 exosite inhibitor project, biochemical, QFRET, high throughput | ADAM17 QFRET peptide cleavage, EDANS fluorescence | 0.5% of 2,100 active | inhibition, % at 6.95 µM | shares compounds with ADAM10 inh | AID 743214, 2013;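 active = mean triplicate inhibition above the solvent-only control wells' mean plus 3 SD, cut at about 12% in these data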;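 also: 0% = DMSO wells and 100% = marimastat wells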
# Starred values were filed as active, the others as inactive; x = not tested or not shown. An excerpt weighted towards active compounds, which were near 2.9% of everything screened.
SMILES,ADAM10 inh,Arrestin-AP2 inh,CaV13 FRET inh,ADAM17 inh,NRP1-CendR mod,FAS-TE inh,ADAM10 confirm,ADAM17 ctr
CCOc1cc(/C=C/c2ccc3cccc([N+](=O)[O-])c3n2)ccc1O,22*,35,-3,7,-2,12,7,1
C#Cc1ccc([C@@H]2C=C(C(=O)NC3CC3)O[C@H](OCC)[C@H]2CCCO)cc1,8,3,-11,0,18,-7,x,x
C[C@H]1CCC[C@@]2(O[C@@H](CCO)C[C@H](O)[C@H]2O)O1,83*,9,-11,-8,0,-13,1,0
CN1CCCCC(NC(=O)c2cccs2)C1=O (centres undefined),-6,x,x,-2,x,x,x,x
O=C(NCc1ccccc1)C(c1ccco1)N1CCN(c2ccccc2F)CC1 (centres undefined),-1,x,-9,-1,-1,x,x,x
CCc1ccc(N2CC(C(=O)N3CCN(c4ccc([N+](=O)[O-])cc4)CC3)CC2=O)cc1 (centres undefined),-10,x,-6,-6,1,-9,x,x
COc1cc(NC(=O)N2CCc3nc(NCc4cccc(Oc5ccccc5)c4)ncc3C2)cc(OC)c1OC,-12,x,-12,-2,-7,6,x,x
COc1ccc(OCC(=O)NNC(=O)c2ccc3c(=O)n4c(nc3c2)CCC4)cc1,71*,-6,x,-1,-12,-4,2,0
CC1(C)CC(=O)C=C(c2ccc(COC(=O)C(c3ccccc3)c3ccccc3)cc2)C1=O,20*,x,-5,6,-7,24,3,0
CC(C)(C)c1ccc(Cn2nnc3c(=O)[nH]c(C4CCCN(C(=O)c5cccs5)C4)nc32)cc1 (centres undefined),24*,8,-5,8,0,-24,1,0
CCc1nnc(NC(=O)CSc2ccc(-c3ccc(-n4cccn4)cc3)nn2)s1,54*,6,-16,-3,8,-8,0,0
CC(C)(C)c1nn(-c2ccccc2)c2[nH]c(=O)c(C=O)cc12,78*,-8,-1,-2,-10,-3,5,2
O=C(c1ccc2c(c1)OCO2)N1CCC2(CC1)Oc1ccc(F)cc1C(=O)C21CC(c2ccc(Cl)cc2)=NO1 (centres undefined),0,36,-11,0,14,31,x,x
C[C@H]1/C=C/CC(=O)N[C@@H](c2ccccc2)[C@@H](C)/C=C/CC(=O)N[C@H]1c1ccccc1,3,x,x,2,x,x,x,x
O=C(O)c1ccc(CSc2nc3ccccc3c(=O)n2-c2ccccc2)cc1,0,-4,-10,-5,-4,-2,x,x
O=S(=O)(NCC(Nc1ccc(Cl)cc1)c1ccccc1)c1ccc(Cl)cc1 (centres undefined),23*,-21,-3,7,1,30,12,4
CCc1ccc(NC(=O)c2ccc(F)c(S(=O)(=O)N(CC)c3ccccc3)c2)cc1,20*,2,-2,3,-4,22,3,0
Fc1ccccc1NC(=S)NNc1ncc(C(F)(F)F)cc1Cl,21*,-2,-5,5,0,-3,2,1
Clc1ccccc1C1CC(c2ccccc2)Nc2ncnn21 (centres undefined),92*,-4,0,-3,4,5,2,-1
Cc1noc(C)c1COc1ccc(C(=O)Nc2nnc(CC(C)C)s2)cc1,-4,-3,-8,-2,-5,-6,x,x
O=c1[nH][nH]c2c1C(c1ccc(F)cc1)OC(CCc1ccccc1)C2 (centres undefined),20*,x,-6,7,-6,-13,3,1
O=C1C(NC(=O)N2c3ccccc3C=Cc3ccccc32)CCCCN1Cc1ccc(Cl)cc1 (centres undefined),4,x,x,0,x,x,x,x
Cc1c(NC(=O)CSc2nnc(-c3ccccc3F)o2)c(=O)n(-c2ccccc2)n1C,-6,x,-5,-2,2,-7,x,x
Cc1c(C(=O)OCc2nc3scc(-c4ccccc4)c3c(=O)[nH]2)cccc1[N+](=O)[O-],2,20,-5,0,5,12,x,x
C#CCN(C[C@@H]1[C@@H](OC(=O)NCc2ccc(OC)c(OC)c2)[C@@H](OC(=O)NCc2ccc(OC)c(OC)c2)Cn2c(=O)n(CCCCCC)c(=O)n21)S(=O)(=O)c1ccc(C)cc1,21*,x,-5,9,-8,17,12,3
SMILES,ADAM10 inh,Arrestin-AP2 inh,CaV13 FRET inh,ADAM17 inh,NRP1-CendR mod,FAS-TE inh,ADAM10 confirm,ADAM17 ctr
C=CCC[C@H](Cc1ccc(F)cc1)C(=O)OC[C@@H](C)NC(=O)[C@H](CC=C)CC(=O)N(CCO)Cc1ccccc1,9,-2,-6,2,-7,18,x,x
Nc1ccc2c(c1)Nc1ccccc1CC2,24*,6,-5,4,12,-2,0,1
O=C(CCN1CCN(Cc2ccccc2)CC1)Nc1ccc(OCc2ccccc2)cc1,21*,35,-4,2,-9,1,4,1
O=C(NCCNc1ccc([N+](=O)[O-])cc1C(F)(F)F)c1cccc(F)c1,20*,-1,-5,-2,4,25,1,0
O=C(NC1CCCCC1)N(CCN1CCCC1)Cc1cc2cc3c(cc2[nH]c1=O)OCCO3,x,-4,x,x,-11,-9,x,x
O=C(Nc1cc(C(F)(F)F)ccc1N1CCOCC1)c1cccs1,8,6,-4,2,4,15,x,x
COc1ccc(CN2C[C@]3(C=C4CCCCC4n4c(=O)n(-c5ccccc5)c(=O)n43)N=C2NC(=O)c2ccccc2)c(OC)c1 (some centres undefined),32*,x,x,8,x,x,4,2
CCOc1ccc(S(=O)(=O)n2c(C)nc3ccccc32)cc1,8,5,-7,3,0,-8,x,x
O=C(COc1ccc2c3c(c(=O)oc2c1)CCC3)N1CCCC1,-100,-8,-2,-42,7,-3,x,x
OCC[C@@H]1C[C@H](O)[C@@H](O)[C@]2(OCc3ccc4ccccc4c32)O1,-6,x,-6,-6,5,-7,x,x
CCCCNC(=O)C1CCCN1C(=O)Nc1cc(C)cc(C)c1 (centres undefined),-1,x,x,1,x,x,x,x

# Bioassay records as filed in PubChem BioAssay.
